Data taken from ChEMBL document CHEMBL1123986, “Oral absorption of cephalosporin antibiotics. 2. Expanded structure-activity relationships of 7-(arylacetamido)-3-substituted cephalosporins” (1988).
In brackets after ≈: the same amount, converted by molar mass.

What was measured:
Escherichia coli = experiment: Minimum inhibitory concentration against Escherichia coli; assay type: functional
Summary of the method: (§1)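 Agar dilution MIC in μg/mL. […] Organisms not run are marked not tested.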

Klebsiella pneumoniae = experiment: Minimum inhibitory concentration against Klebsiella pneumoniae; assay type: functional; summary of the method: as §1
Streptococcus pneumoniae = experiment: Minimum inhibitory concentration against Streptococcus pneumoniae; assay type: functional; summary of the method: as §1
Salmonella typhi = experiment: Minimum inhibitory concentration against Salmonella typhi; assay type: functional, Salmonella enterica subsp. enterica serovar Typhi; details: Salmonella enterica
Haemophilus influenzae [1] = experiment: (§2) Minimum inhibitory concentration against Haemophilus influenzae; assay type: functional; summary of the method: as §1
Klebsiella aerogenes = experiment: Minimum inhibitory concentration against Enterobacter aerogenes; assay type: functional; summary of the method: as §1
Streptococcus pyogenes = experiment: Minimum inhibitory concentration against Streptococcus pyogenes; assay type: functional; summary of the method: as §1
Staphylococcus aureus = experiment: Minimum inhibitory concentration against Staphylococcus aureus; assay type: functional; summary of the method: as §1
Haemophilus influenzae [2] = experiment: as §2; assay type: functional; summary of the method: as §1; remark: listed apart in the source

Row | SMILES | MIC (Escherichia coli) [µg/mL] | MIC (Klebsiella pneumoniae) [µg/mL] | MIC (Streptococcus pneumoniae) [µg/mL] | MIC (Salmonella typhi) [µg/mL] | MIC (Haemophilus influenzae [1]) [µg/mL] | MIC (Klebsiella aerogenes) [µg/mL] | MIC (Streptococcus pyogenes) [µg/mL] | MIC (Staphylococcus aureus) [µg/mL] | MIC (Haemophilus influenzae [2]) [µg/mL]
1 | O=C(Cc1csc2ccc(Cl)cc12)N[C@@H]1C(=O)N2C(C(=O)O)=C(Cl)CS[C@H]12 | 128 (≈ 289 µM) | 64 (≈ 144 µM) | 0.015 (≈ 0.0338 µM) | 128 (≈ 289 µM) | 2 (≈ 4.51 µM) |  |  |  | 
2 | CO/N=C/c1ccc(OCC(=O)N[C@@H]2C(=O)N3C(C(=O)O)=C(Cl)CS[C@H]23)cc1 | > 128 | > 128 | 0.06 (≈ 0.141 µM) | > 128 | 4 (≈ 9.39 µM) | > 128 | 0.03 (≈ 0.0704 µM) | 0.25 (≈ 0.587 µM) | 1 (≈ 2.35 µM)
3 | O=C(COc1ccc([N+](=O)[O-])cc1)N[C@@H]1C(=O)N2C(C(=O)O)=C(Cl)CS[C@H]12 | > 128 | > 128 | 0.03 (≈ 0.0725 µM) | > 128 | 2 (≈ 4.83 µM) | > 128 | 0.015 (≈ 0.0362 µM) | 0.25 (≈ 0.604 µM) | 1 (≈ 2.42 µM)
4 | CC1=C(C(=O)O)N2C(=O)[C@@H](NC(=O)Cc3csc4ccccc34)[C@H]2SC1 | > 128 | > 128 | 1 (≈ 2.57 µM) | > 128 | 32 (≈ 82.4 µM) | > 128 | 0.5 (≈ 1.29 µM) | 1 (≈ 2.57 µM) | 1 (≈ 2.57 µM)
5 | O=C(Cc1ccccc1)N[C@@H]1C(=O)N2C(C(=O)O)=C(Cl)CS[C@H]12 |  |  | 0.125 (≈ 0.354 µM) | 4 (≈ 11.3 µM) |  | 128 (≈ 363 µM) |  |  | 
6 | Nc1n[nH]c(SCC(=O)N[C@@H]2C(=O)N3C(C(=O)O)=C(Cl)CS[C@H]23)n1 | 16 (≈ 40.9 µM) | 8 (≈ 20.5 µM) | 2 (≈ 5.12 µM) | 8 (≈ 20.5 µM) | 4 (≈ 10.2 µM) | > 128 | 1 (≈ 2.56 µM) | 4 (≈ 10.2 µM) | 2 (≈ 5.12 µM)
7 | COc1ccc(CC(=O)N[C@@H]2C(=O)N3C(C(=O)O)=C(Cl)CS[C@H]23)cc1 | 64 (≈ 167 µM) | 32 (≈ 83.6 µM) | 0.125 (≈ 0.327 µM) | 32 (≈ 83.6 µM) | 1 (≈ 2.61 µM) | > 128 | 0.125 (≈ 0.327 µM) | 0.5 (≈ 1.31 µM) | 1 (≈ 2.61 µM)
8 | O=C(Cc1ccc(O)cc1)N[C@@H]1C(=O)N2C(C(=O)O)=C(Cl)CS[C@H]12 |  |  | 0.25 (≈ 0.678 µM) | 8 (≈ 21.7 µM) |  |  |  |  | 
9 | COC1=C(C(=O)O)N2C(=O)[C@@H](NC(=O)Cc3noc(C(Cl)(Cl)Cl)n3)[C@H]2SC1 | > 128 | > 128 | 4 (≈ 8.74 µM) | > 128 | 32 (≈ 69.9 µM) | > 128 | 4 (≈ 8.74 µM) | 16 (≈ 35 µM) | 32 (≈ 69.9 µM)
10 | O=C(Cc1csc(-c2ccccc2)n1)N[C@@H]1C(=O)N2C(C(=O)O)=C(Cl)CS[C@H]12 |  |  |  | > 128 |  | > 128 |  |  | 
11 | O=C(COc1ccccc1)N[C@@H]1C(=O)N2C(C(=O)O)=C(Cl)CS[C@H]12 |  |  | 0.125 (≈ 0.339 µM) | 64 (≈ 174 µM) |  |  |  |  | 
12 | O=C(CSc1nccs1)N[C@@H]1C(=O)N2C(C(=O)O)=C(Cl)CS[C@H]12 | 32 (≈ 81.7 µM) | 16 (≈ 40.8 µM) | 0.5 (≈ 1.28 µM) | 16 (≈ 40.8 µM) |  | > 128 | 0.25 (≈ 0.638 µM) | 1 (≈ 2.55 µM) | 
13 | O=C(Cc1noc(C(Cl)(Cl)Cl)n1)N[C@@H]1C(=O)N2C(C(=O)O)=CCS[C@H]12 | 32 (≈ 74.8 µM) | 32 (≈ 74.8 µM) | 2 (≈ 4.68 µM) | 16 (≈ 37.4 µM) | 32 (≈ 74.8 µM) | 128 (≈ 299 µM) | 2 (≈ 4.68 µM) | 2 (≈ 4.68 µM) | 16 (≈ 37.4 µM)
14 | O=C(Cc1ccc(F)cc1)N[C@@H]1C(=O)N2C(C(=O)O)=C(Cl)CS[C@H]12 | 32 (≈ 86.3 µM) | 32 (≈ 86.3 µM) | 0.125 (≈ 0.337 µM) | 16 (≈ 43.2 µM) | 4 (≈ 10.8 µM) | > 128 | 0.06 (≈ 0.162 µM) | 0.5 (≈ 1.35 µM) | 1 (≈ 2.7 µM)
15 | Nc1ccc(CC(=O)N[C@@H]2C(=O)N3C(C(=O)O)=C(Cl)CS[C@H]23)cc1 | 16 (≈ 43.5 µM) | 2 (≈ 5.44 µM) | 0.125 (≈ 0.34 µM) | 2 (≈ 5.44 µM) | 1 (≈ 2.72 µM) | 128 (≈ 348 µM) | 0.06 (≈ 0.163 µM) | 0.5 (≈ 1.36 µM) | 0.5 (≈ 1.36 µM)
16 | O=C(COc1ccc(Cl)cc1)N[C@@H]1C(=O)N2C(C(=O)O)=C(Cl)CS[C@H]12 | > 128 | > 128 | 0.03 (≈ 0.0744 µM) | > 128 | 1 (≈ 2.48 µM) | > 128 | 0.03 (≈ 0.0744 µM) | 0.125 (≈ 0.31 µM) | 1 (≈ 2.48 µM)
17 | COc1ccc(OCC(=O)N[C@@H]2C(=O)N3C(C(=O)O)=C(Cl)CS[C@H]23)cc1 | > 128 | > 128 | 0.125 (≈ 0.313 µM) | > 128 | 2 (≈ 5.01 µM) | > 128 | 0.06 (≈ 0.15 µM) | 0.25 (≈ 0.627 µM) | 2 (≈ 5.01 µM)
18 | O=C(CSc1nc[nH]n1)N[C@@H]1C(=O)N2C(C(=O)O)=C(Cl)CS[C@H]12 | 16 (≈ 42.6 µM) | 16 (≈ 42.6 µM) | 2 (≈ 5.32 µM) | 16 (≈ 42.6 µM) | 4 (≈ 10.6 µM) | > 128 | 0.5 (≈ 1.33 µM) | 4 (≈ 10.6 µM) | 4 (≈ 10.6 µM)
19 | COc1ccccc1CC(=O)N[C@@H]1C(=O)N2C(C(=O)O)=C(Cl)CS[C@H]12 | > 128 | > 128 | 1 (≈ 2.61 µM) | > 128 | 2 (≈ 5.22 µM) | > 128 | 1 (≈ 2.61 µM) | 1 (≈ 2.61 µM) | 1 (≈ 2.61 µM)
20 | O=C(Cc1ccc(Cl)cc1)N[C@@H]1C(=O)N2C(C(=O)O)=C(Cl)CS[C@H]12 | 64 (≈ 165 µM) | 128 (≈ 331 µM) | 0.125 (≈ 0.323 µM) | 64 (≈ 165 µM) | 1 (≈ 2.58 µM) | > 128 | 0.06 (≈ 0.155 µM) | 0.25 (≈ 0.646 µM) | 0.5 (≈ 1.29 µM)
21 | Cc1nc(CC(=O)N[C@@H]2C(=O)N3C(C(=O)O)=C(Cl)CS[C@H]23)c(-c2ccccc2)s1 | > 128 | > 128 | 0.06 (≈ 0.133 µM) | > 128 | 32 (≈ 71.1 µM) | > 128 | 0.015 (≈ 0.0333 µM) | 0.125 (≈ 0.278 µM) | 32 (≈ 71.1 µM)
22 | O=C(Cc1csc2ccc(Cl)cc12)N[C@@H]1C(=O)N2C(C(=O)O)=CCS[C@H]12 | 128 (≈ 313 µM) | 128 (≈ 313 µM) |  | > 128 |  |  | 0.03 (≈ 0.0734 µM) | 0.125 (≈ 0.306 µM) | 
23 | O=C(Cc1noc(C(Cl)(Cl)Cl)n1)N[C@@H]1C(=O)N2C(C(=O)O)=C(Cl)CS[C@H]12 | 64 (≈ 138 µM) | 16 (≈ 34.6 µM) | 0.5 (≈ 1.08 µM) | 16 (≈ 34.6 µM) | 4 (≈ 8.66 µM) | > 128 | 0.25 (≈ 0.541 µM) | 2 (≈ 4.33 µM) | 4 (≈ 8.66 µM)
24 | COc1ccc(CC(=O)N[C@@H]2C(=O)N3C(C(=O)O)=C(Cl)CS[C@H]23)cc1OC | 128 (≈ 310 µM) | 128 (≈ 310 µM) | 0.06 (≈ 0.145 µM) | 128 (≈ 310 µM) | 1 (≈ 2.42 µM) | > 128 | 0.3 (≈ 0.727 µM) | 0.25 (≈ 0.606 µM) | 0.5 (≈ 1.21 µM)
25 | O=Cc1ccc(OCC(=O)N[C@@H]2C(=O)N3C(C(=O)O)=C(Cl)CS[C@H]23)cc1 | > 128 | > 128 | 0.03 (≈ 0.0756 µM) | > 128 | 2 (≈ 5.04 µM) | > 128 | 0.015 (≈ 0.0378 µM) | 0.25 (≈ 0.63 µM) | 1 (≈ 2.52 µM)
